The source made the active and inactive calls. The rule behind the calls is not given here.
Experiments:
[1] = target: T1, Adrenergic receptor alpha-2 (Rattus norvegicus) (UniProt P22086+P19328+P22909); assay: Binding affinity for alpha-2 adrenergic receptor by displacement of [3H]clonidine at 10e-6 M from rat brain homogenate preparation; format: tissue-based
How it was run: (§1)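 Rat brain homogenate; percentage displacement of [3H]clonidine by test agent at 10⁻⁶ M; NA denotes under 50%. Mean ± SEM of at least three separate experiments, each in triplicate.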

[2] = target: T2, Adrenergic receptor alpha-1 (Rattus norvegicus, UniProt P15823+P23944+P43140); assay: Binding affinity for alpha-1 adrenergic receptor by displacement of [3H]-prazosin from rat brain homogenate preparation; format: tissue-based
T2 sequence (P15823 whole entry): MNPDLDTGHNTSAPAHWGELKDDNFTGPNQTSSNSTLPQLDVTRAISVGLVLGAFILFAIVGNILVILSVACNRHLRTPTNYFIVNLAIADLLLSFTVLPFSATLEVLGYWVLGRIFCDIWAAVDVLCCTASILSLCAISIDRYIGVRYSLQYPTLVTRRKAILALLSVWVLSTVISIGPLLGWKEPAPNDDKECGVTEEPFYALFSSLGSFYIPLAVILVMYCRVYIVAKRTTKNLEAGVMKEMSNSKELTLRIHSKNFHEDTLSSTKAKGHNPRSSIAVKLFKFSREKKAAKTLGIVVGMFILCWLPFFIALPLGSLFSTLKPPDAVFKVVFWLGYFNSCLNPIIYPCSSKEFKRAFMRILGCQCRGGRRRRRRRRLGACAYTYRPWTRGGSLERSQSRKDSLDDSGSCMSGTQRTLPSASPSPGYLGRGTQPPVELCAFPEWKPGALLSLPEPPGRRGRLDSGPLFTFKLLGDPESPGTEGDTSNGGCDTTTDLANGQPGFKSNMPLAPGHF
T2 sequence (P23944 whole entry): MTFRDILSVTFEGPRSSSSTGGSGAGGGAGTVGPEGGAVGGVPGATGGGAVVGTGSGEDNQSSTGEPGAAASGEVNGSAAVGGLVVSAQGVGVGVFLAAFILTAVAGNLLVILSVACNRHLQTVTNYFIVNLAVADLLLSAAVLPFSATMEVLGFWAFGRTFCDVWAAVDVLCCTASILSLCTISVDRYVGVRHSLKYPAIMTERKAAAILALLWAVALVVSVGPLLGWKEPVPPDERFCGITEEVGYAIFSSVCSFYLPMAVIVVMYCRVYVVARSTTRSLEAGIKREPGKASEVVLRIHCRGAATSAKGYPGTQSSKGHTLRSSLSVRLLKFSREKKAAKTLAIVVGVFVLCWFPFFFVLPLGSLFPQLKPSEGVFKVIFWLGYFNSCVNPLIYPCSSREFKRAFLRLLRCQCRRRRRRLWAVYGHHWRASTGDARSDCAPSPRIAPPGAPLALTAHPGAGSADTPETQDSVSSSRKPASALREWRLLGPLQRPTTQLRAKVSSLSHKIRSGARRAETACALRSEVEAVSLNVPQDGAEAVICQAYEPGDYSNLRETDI
T2 sequence (P43140 whole entry): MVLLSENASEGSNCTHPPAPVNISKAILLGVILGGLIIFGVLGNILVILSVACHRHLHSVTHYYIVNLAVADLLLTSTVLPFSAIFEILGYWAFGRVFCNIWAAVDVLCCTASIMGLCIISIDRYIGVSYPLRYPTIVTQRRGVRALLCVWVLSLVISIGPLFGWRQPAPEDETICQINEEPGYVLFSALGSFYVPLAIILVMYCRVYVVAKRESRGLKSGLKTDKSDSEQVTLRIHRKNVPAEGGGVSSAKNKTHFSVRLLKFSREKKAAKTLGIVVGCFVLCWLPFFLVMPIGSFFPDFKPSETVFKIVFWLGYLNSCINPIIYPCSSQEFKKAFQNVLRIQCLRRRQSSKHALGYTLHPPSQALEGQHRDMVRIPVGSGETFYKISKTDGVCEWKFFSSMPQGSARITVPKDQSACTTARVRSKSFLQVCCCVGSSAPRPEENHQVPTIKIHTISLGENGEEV

Rattus norvegicus [3] = assay: Antihypertensive activity in spontaneously hypertensive rats (SHR) at 5 mg/kg dose (po) after 1 h; format: functional
How it was run: (§2)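 Spontaneously hypertensive rats given 5 mg/kg orally; blood pressure measured, with percentage reduction determined at 1 and 6 h after dosing.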

Rattus norvegicus [4] = assay: Antihypertensive activity in spontaneously hypertensive rats (SHR) at 5 mg/kg dose (po) after 6 h; format: functional; how it was run: as §2
Oryctolagus cuniculus [5] = species: Oryctolagus cuniculus; assay: Concentration producing a 40% increase in [3H]- overflow in rabbit pulmonary artery (Functional alpha-antagonist activity)
Oryctolagus cuniculus [6] = species: Oryctolagus cuniculus; assay: Concentration producing a 40% reduction in contractile response in rabbit pulmonary artery (Functional alpha-antagonist activity)
[7] = target: T1, Adrenergic receptor alpha-2 (Rattus norvegicus); assay: Binding affinity for alpha-2 adrenergic receptor by displacement of [3H]clonidine at 10e-6 M from rat brain homogenate preparation; indicates less than 50%; format: tissue-based; how it was run: as §1
Oryctolagus cuniculus [8] = species: Oryctolagus cuniculus; assay: Concentration producing a 40% increase in [3H]- overflow in rabbit pulmonary artery (Functional alpha-antagonist activity); EC40-pre NA=indicates no activity at 10e-5 M.
Oryctolagus cuniculus [9] = species: Oryctolagus cuniculus; assay: Concentration producing a 40% reduction in contractile response in rabbit pulmonary artery (Functional alpha-antagonist activity); EC40-post
Oryctolagus cuniculus [10] = species: Oryctolagus cuniculus; assay: Concentration producing a 40% increase in [3H]- overflow in rabbit pulmonary artery (Functional alpha-antagonist activity)d; NA= indicates no activity at 10e-5 M.
Oryctolagus cuniculus [11] = species: Oryctolagus cuniculus; assay: Concentration producing a 40% increase in [3H]- overflow in rabbit pulmonary artery (Functional alpha-antagonist activity);EC40-pre, NA=indicates no activity at 10e-5 M.
[12] = target: T1, Adrenergic receptor alpha-2 (Rattus norvegicus); assay: Binding affinity for alpha-2 adrenergic receptor by displacement of [3H]clonidine at 10e-6 M from rat brain homogenate preparation; NA=indicates less than 50%; format: tissue-based; how it was run: as §1

SMILES	Displacement [1]	Ki [2]	Reduction (Rattus norvegicus [3])	Reduction (Rattus norvegicus [4])	EC40 (Oryctolagus cuniculus [5])	EC40 (Oryctolagus cuniculus [6])	Displacement [7]	EC40 (Oryctolagus cuniculus [8])	EC40 (Oryctolagus cuniculus [9])	EC40 (Oryctolagus cuniculus [10])	EC40 (Oryctolagus cuniculus [11])	Displacement [12]
COc1cc2nc(N3CCC(OCC(C)(C)OC)CC3)nc(N)c2cc1OC	75.7%	1.14 nM	20%	9%								
COc1cc2nc(N3CCC(OCC(C)OC)CC3)nc(N)c2cc1OC (stereo unspecified)	68.7%	1.41 nM	34%	16%								
COc1cc2nc(N3CCC(OCC(C)(O)c4ccccc4)CC3)nc(N)c2cc1OC (stereo unspecified)	97%	0.62 nM	23%	20%								
COc1cc2nc(N3CCN(C(=O)c4ccco4)CC3)nc(N)c2cc1OC [PRAZOSIN]			33%	29%	1300 nM	4.5 nM						
COc1cc2nc(N3CCC(OCC(O)c4ccccc4)CC3)nc(N)c2cc1OC (stereo unspecified)	91%	0.15 nM	26%	16%								
CCOC(COC1CCN(c2nc(N)c3cc(OC)c(OC)cc3n2)CC1)c1ccccc1 (stereo unspecified)	84.5%	0.52 nM	16%	12%								
CCOCC(OC1CCN(c2nc(N)c3cc(OC)c(OC)cc3n2)CC1)c1ccccc1 (stereo unspecified)		10 nM	24%	19%			< 50%					
CCCCOCCOC1CCN(c2nc(N)c3cc(OC)c(OC)cc3n2)CC1	76%	1.03 nM	27%	20%								
COCCOC1CCN(c2nc(N)c3cc(OC)c(OC)cc3n2)CC1	53%	2.12 nM	57%	28%								
CCOCCOC1CCN(c2nc(N)c3cc(OC)c(OC)cc3n2)CC1	65.3%	1.81 nM	22%	20%				inactive	38 nM			
CCOC(C)COC1CCN(c2nc(N)c3cc(OC)c(OC)cc3n2)CC1 (stereo unspecified)	74.3%	0.99 nM	43%	20%								
CCOC(C)(COC1CCN(c2nc(N)c3cc(OC)c(OC)cc3n2)CC1)c1ccccc1 (stereo unspecified)	97.5%	0.15 nM	20%	13%		15 nM				inactive		
COc1cc2nc(N3CCC(OCCOc4ccccc4)CC3)nc(N)c2cc1OC	79.3%	0.48 nM	26%	18%					44 nM		inactive	
COc1cc2nc(N3CCC(OCCO)CC3)nc(N)c2cc1OC		2.2 nM	8%	10%								< 50%
COc1cc2nc(N3CCC(OCCOC(C)C)CC3)nc(N)c2cc1OC	73.4%	0.67 nM	26%	15%								
COc1cc2nc(N3CCC(OCC(C)O)CC3)nc(N)c2cc1OC (stereo unspecified)	55%	3.52 nM	30%	19%								
COc1cc2nc(N3CCC(OCCOC4CCCC4)CC3)nc(N)c2cc1OC			20%	11%								
COc1cc2nc(N3CCC(OCC(C)(C)O)CC3)nc(N)c2cc1OC	61.7%	1.28 nM	40%	22%								

Reference: ChEMBL document CHEMBL1124050, “2,4-Diamino-6,7-dimethoxyquinazolines. 4. 2-[4-(substituted oxyethoxy) piperidino] derivatives as alpha 1-adrenoceptor antagonists and antihypertensive agents” (J Med Chem, 1988)
